Active and inactive are the calls of the source. The rule behind the calls is not given here.
Tests used:
[1] = organism: Homo sapiens; experiment: Inactivation of human alkyltransferase in absence of DNA
Method in brief: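 Purified recombinant human alkyltransferase was incubated with a range of inhibitor concentrations for 30 min at 37°C. The reaction buffer was 50 mM Tris-HCl pH 7.6, 0.1 mM EDTA and 5.0 mM dithiothreitol, with 50 μg hemocyanin and no DNA. ED50 was read from plots of % remaining activity against inhibitor concentration. Values are means of 3–5 repeats or of two experiments.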

[2] = organism: Homo sapiens; experiment: (§1) Inactivation of human alkyltransferase in presence of DNA
Method in brief: (§2)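 Purified recombinant human alkyltransferase was incubated with a range of inhibitor concentrations plus 10 μg calf thymus DNA for 30 min at 37°C. The buffer was 50 mM Tris-HCl pH 7.6, 0.1 mM EDTA and 5.0 mM DTT. ED50 came from graphs of % remaining activity against inhibitor concentration. Values are means of 3–5 repeats or of two experiments.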

[3] = tested on: HT-29; experiment: Induction of sensitization to BCNU-induced killing in human HT29 cells; assay type: functional, cell-based
Method in brief: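 HT29 cells in RPMI with 10% FBS were given inhibitor for 2 h before 40 μM BCNU for 2 h. Alternatively, cells grown 48 h in folate-free RPMI got inhibitor for 8 h before 20 μM BCNU for 2 h. Inhibitor-containing medium followed for 16–18 h. Cells were replated at 250–1000 per flask and grown 8 days. Survival was scored as crystal violet-stained colonies.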

[4] = tested on: KB; experiment: Induction of sensitization to BCNU-induced killing in human KB cells; assay type: functional, cell-based
Method in brief: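 KB cells were grown 48 h in folate-free RPMI with 10% FBS and plated at 10⁶ per flask. After 24 h they were exposed to inhibitor at different concentrations for 8 h, then 40 μM BCNU for 2 h. Medium with inhibitor but no BCNU was given for 16–18 h. Cells were replated at 250–1000 per flask for 8 days of colony formation. Colonies were stained with crystal violet and counted.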

[5] = as §1; method in brief: as §2
[6] = tested on: A549; experiment: Induction of sensitization to BCNU-induced killing in human A549 cells; assay type: functional, cell-based
Method in brief: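 A549 cells were grown 48 h in folate-free RPMI with 10% FBS and plated at 10⁶ per flask. After 24 h they were given inhibitor at various concentrations for 8 h, then 20 μM BCNU for 2 h. Medium was replaced with inhibitor-containing medium for 16–18 h. Cells were replated at 250–1000 per flask and grown 8 days. Crystal violet-stained colonies were counted.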

[7] = tested on: T1, Methylated-DNA--protein-cysteine methyltransferase (Homo sapiens), P16455 [P140K]; experiment: Inactivation of human alkyltransferase P140K mutant
T1 sequence (whole entry): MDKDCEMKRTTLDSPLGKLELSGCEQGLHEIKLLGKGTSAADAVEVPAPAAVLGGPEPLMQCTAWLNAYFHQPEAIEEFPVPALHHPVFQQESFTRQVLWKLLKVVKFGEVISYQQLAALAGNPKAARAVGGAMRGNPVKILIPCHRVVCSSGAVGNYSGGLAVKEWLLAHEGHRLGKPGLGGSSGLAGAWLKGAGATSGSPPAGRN

Row | Compound | ED50 [1] [nM] | ED50 [2] [nM] | Activity [3] | Activity [4] | EC50 [5] [nM] | Activity [6] | ED50 [7] [nM]
1 | Nc1nc(OCc2ccc(CO)cc2)c2nc[nH]c2n1 | 400 | 100 | Active |  |  |  | 
2 | Nc1nc(OCc2ccccc2)c2ncn([C@H]3C[C@H](O)[C@@H](COC(=O)CC[C@H](NC(=O)c4ccc(NCc5cnc6nc(N)[nH]c(=O)c6n5)cc4)C(=O)O)O3)c2n1 | 640 |  | Active | Active | 3060 | Active | 
3 | Nc1nc(OCc2ccccc2)c2ncn([C@H]3C[C@H](O)[C@@H](CO)O3)c2n1 | 2000 | 40000 |  |  |  |  | 
4 | Nc1nc(OCc2ccccc2)c2nc[nH]c2n1 | 300 | 100 |  |  |  |  | 
5 | Nc1nc(OCc2ccccc2)c2ncn([C@H]3C[C@H](OC(=O)CC[C@H](NC(=O)c4ccc(NCc5cnc6nc(N)[nH]c(=O)c6n5)cc4)C(=O)O)[C@@H](CO)O3)c2n1 | 16 | 680 | Active | Active |  | Active | 100000
6 | Nc1nc(OCc2ccc(COC(=O)CC[C@H](NC(=O)c3ccc(NCc4cnc5nc(N)[nH]c(=O)c5n4)cc3)C(=O)O)cc2)c2nc[nH]c2n1 | 700 | 240 |  |  |  |  | 

Source: ChEMBL document CHEMBL1148823, “Inactivation of O(6)-alkylguanine-DNA alkyltransferase by folate esters of O(6)-benzyl-2'-deoxyguanosine and of O(6)-[4-(hydroxymethyl)benzyl]guanine” (J Med Chem, 2007)
